Results taken from ChEMBL document CHEMBL1152726, “Discovery of small molecule human C5a receptor antagonists” (Bioorg Med Chem Lett, 2009).
Calls of active or inactive are those of the source. The calls are words filed in the database; no cut-off is given here.

What was measured:
[1] = biological target: T1, C5a anaphylatoxin chemotactic receptor 1 (Homo sapiens, UniProt P21730); test: Antagonist activity at human recombinant C5a receptor in HEK cells assessed as inhibition of C5a-induced calcium mobilization; format: functional, cell-based, HEK293
T1 sequence (P21730 whole entry): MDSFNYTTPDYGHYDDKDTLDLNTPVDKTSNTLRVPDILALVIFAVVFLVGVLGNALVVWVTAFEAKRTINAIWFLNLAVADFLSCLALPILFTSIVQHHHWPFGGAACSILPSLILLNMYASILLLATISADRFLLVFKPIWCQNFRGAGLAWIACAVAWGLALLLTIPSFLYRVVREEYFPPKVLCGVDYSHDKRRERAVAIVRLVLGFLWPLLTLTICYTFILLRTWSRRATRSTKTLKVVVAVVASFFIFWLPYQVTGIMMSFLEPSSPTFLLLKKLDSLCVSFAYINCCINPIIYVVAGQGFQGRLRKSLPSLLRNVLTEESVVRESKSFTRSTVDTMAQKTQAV

[2] = Metabolic stability in Sprague-Dawley rat hepatocytes assessed as intrinsic clearance measured per 10^6 cells
[3] = Metabolic stability in human liver microsomes assessed as intrinsic clearance
[4] = Lipophilicity, log D at pH 7.4; conditions: buffer
[5] = biological target: T1, C5a anaphylatoxin chemotactic receptor 1; test: Displacement of [Alexa647]C5a from human recombinant C5a receptor expressed in HEK cells by whole cell binding assay; format: cell-based, HEK293
Summary of the method: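 Whole-cell FMAT competition binding measured inhibition of Alexa-647-labeled C5a binding to HEK-293 cells co-expressing human recombinant C5aR and Gα16. pIC50 derived; values are means of at least two experiments.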

[6] = biological target: T1, C5a anaphylatoxin chemotactic receptor 1
[7] = biological target: T1, C5a anaphylatoxin chemotactic receptor 1; test: Displacement of from human recombinant C5a receptor expressed in HEK cells by membrane binding assay in presence
[8] = biological target: T2, C5a anaphylatoxin chemotactic receptor 1 (Rattus norvegicus) (UniProt P97520); test: Antagonist activity at rat recombinant C5a receptor expressed in HEK cells assessed as inhibition of C5a-induced calcium mobilization at 30 uM; format: functional, cell-based; conditions: HEK293
T2 sequence (whole entry): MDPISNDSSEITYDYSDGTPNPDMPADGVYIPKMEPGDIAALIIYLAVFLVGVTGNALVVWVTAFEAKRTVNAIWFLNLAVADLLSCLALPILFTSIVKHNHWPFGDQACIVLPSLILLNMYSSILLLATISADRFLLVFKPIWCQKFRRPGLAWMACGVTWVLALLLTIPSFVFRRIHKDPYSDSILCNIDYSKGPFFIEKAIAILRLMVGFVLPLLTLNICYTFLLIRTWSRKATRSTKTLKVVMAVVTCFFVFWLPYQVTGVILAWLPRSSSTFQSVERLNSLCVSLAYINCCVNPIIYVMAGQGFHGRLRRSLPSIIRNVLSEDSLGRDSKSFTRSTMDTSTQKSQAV
Summary of the method: (§1)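 Non-human (dog, mouse or rat) recombinant C5aR cell lines tested for antagonism of C5a-stimulated intracellular calcium mobilization. Values are means of at least two experiments.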

[9] = biological target: T3, C5a anaphylatoxin chemotactic receptor 1 (Canis lupus familiaris) (UniProt P30992); test: Antagonist activity at dog recombinant C5a receptor expressed in HEK cells assessed as inhibition of C5a-induced calcium mobilization at 30 uM; format: functional, cell-based; conditions: HEK293; summary of the method: as §1
T3 sequence (whole entry): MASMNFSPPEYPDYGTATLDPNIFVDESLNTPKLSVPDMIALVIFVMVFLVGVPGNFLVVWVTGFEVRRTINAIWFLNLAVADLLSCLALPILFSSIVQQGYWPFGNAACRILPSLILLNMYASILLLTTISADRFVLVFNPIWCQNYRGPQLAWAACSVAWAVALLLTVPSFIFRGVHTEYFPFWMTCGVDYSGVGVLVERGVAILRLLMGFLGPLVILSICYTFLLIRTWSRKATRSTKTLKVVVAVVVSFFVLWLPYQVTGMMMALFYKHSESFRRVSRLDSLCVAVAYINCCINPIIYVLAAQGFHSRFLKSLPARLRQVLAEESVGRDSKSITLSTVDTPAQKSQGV

[10] = biological target: T4, C5a anaphylatoxin chemotactic receptor 1 (Mus musculus) (UniProt P30993); test: Antagonist activity at mouse recombinant C5a receptor expressed in HEK cells assessed as inhibition of C5a-induced calcium mobilization at 30 uM; format: functional, cell-based; conditions: HEK293; summary of the method: as §1
T4 sequence (whole entry): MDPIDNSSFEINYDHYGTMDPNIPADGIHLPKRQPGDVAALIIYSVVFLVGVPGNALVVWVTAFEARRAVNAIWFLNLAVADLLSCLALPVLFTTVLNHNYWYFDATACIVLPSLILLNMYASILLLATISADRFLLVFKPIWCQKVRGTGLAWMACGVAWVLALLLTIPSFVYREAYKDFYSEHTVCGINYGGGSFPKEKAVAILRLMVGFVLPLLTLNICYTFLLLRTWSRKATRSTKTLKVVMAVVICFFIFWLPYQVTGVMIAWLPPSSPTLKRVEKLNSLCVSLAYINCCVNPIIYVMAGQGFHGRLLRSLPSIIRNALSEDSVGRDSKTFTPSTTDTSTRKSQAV

[11] = biological target: T1, C5a anaphylatoxin chemotactic receptor 1; test: Displacement of [125I]C5a from human recombinant C5a receptor expressed in HEK cells by membrane binding assay

## COc1ccc(N(C(=O)c2ccccc2)C(C(=O)NC(C)CN(C)C)c2ccccc2F)c(OC)c1 (centres undefined)
[1]
  IC50: 1000 nM
[2]
  hepatocyte CLint: 33 µL/min/1e6 cells
[3]; liver microsomes
  microsomal CLint: 135 µL/min/mg

## COc1ccc(N(C(=O)c2ccccc2)C(C)C(=O)NC2CCCC2)c(OC)c1 (centres undefined)
[1]
  IC50: > 10000 nM

## COc1ccc(N(C(=O)c2occc2CN(C)C)C(C(=O)NC[C@@H](C)O)c2ccccc2F)c(OC)c1 (some centres undefined)
[1]
  IC50: 3160 nM
[2]
  hepatocyte CLint: < 3 µL/min/1e6 cells
[3]; liver microsomes
  microsomal CLint: 12 µL/min/mg

## COc1ccc(N(C(=O)c2ccoc2Cl)C(C(=O)NC[C@@H](C)O)c2ccccc2F)c(OC)c1 (some centres undefined)
[1]
  IC50: 316 nM
[2]
  hepatocyte CLint: 33 µL/min/1e6 cells
[3]; liver microsomes
  microsomal CLint: 48 µL/min/mg
[4]
  logD: 2.4

## COCc1ccoc1C(=O)N(c1ccc(OC)cc1OC)C(C(=O)NC[C@@H](C)O)c1ccccc1F (some centres undefined)
[1]
  IC50: 100 nM
[2]
  hepatocyte CLint: 35 µL/min/1e6 cells
[3]; liver microsomes
  microsomal CLint: 76 µL/min/mg
[4]
  logD: 2

## COc1ccc(N(C(=O)c2ccccc2)C(C(=O)NC2CCCC2)c2ccccc2F)c(OC)c1 (centres undefined)
[5]
  IC50: 39.8 nM
[1]
  IC50: 25.1 nM
[6]
  EC50: 123 nM
[7]
  IC50: 31.6 nM
[8]
  Activity: inactive
[4]
  logD: 3.9
[9]
  Activity: inactive
[10]
  Activity: inactive
[11]
  IC50: 794 nM

## CN(C(=O)c1ccccc1)C(C(=O)NC1CCCC1)c1ccccc1F (centres undefined)
[1]
  IC50: > 10000 nM

## COc1ccc(N(C(=O)c2occc2CO)C(C(=O)NC[C@@H](C)O)c2ccccc2F)c(OC)c1 (some centres undefined)
[2]
  hepatocyte CLint: 8 µL/min/1e6 cells
[3]; microsomes
  microsomal CLint: 12 µL/min/mg
[4]
  logD: 1.4

## COc1ccc(N(C(=O)c2ccco2)C(C(=O)NC2CCCC2)c2ccccc2F)c(OC)c1 (centres undefined)
[5]
  IC50: 79.4 nM
[1]
  IC50: 126 nM
[2]
  hepatocyte CLint: > 150 µL/min/1e6 cells
[7]
  IC50: 251 nM
[3]; liver microsomes
  microsomal CLint: > 150 µL/min/mg
[8]
  Activity: inactive
[9]
  Activity: inactive
[10]
  Activity: inactive
[11]
  IC50: 3160 nM

## COc1ccc(N(C(=O)c2ccoc2C)C(C(=O)NC[C@@H](C)O)c2ccccc2F)c(OC)c1 (some centres undefined)
[1]
  IC50: 39.8 nM
[2]
  hepatocyte CLint: 75 µL/min/1e6 cells
[3]; liver microsomes
  microsomal CLint: 134 µL/min/mg

## COc1ccc(N(C(=O)c2ccccc2)C(C(=O)O)c2ccccc2F)c(OC)c1 (centres undefined)
[1]
  IC50: > 10000 nM

## COc1ccc(N(C(=O)c2ccccc2)C(C(=O)NC[C@@H](C)O)c2ccccc2F)c(OC)c1 (some centres undefined)
[1]
  IC50: 63.1 nM
[2]
  hepatocyte CLint: > 150 µL/min/1e6 cells
[3]; liver microsomes
  microsomal CLint: 104 µL/min/mg
[4]
  logD: 2.55

## COc1ccc(N(C(C)=O)C(C(=O)NC2CCCC2)c2ccccc2F)c(OC)c1 (centres undefined)
[1]
  IC50: 794 nM

## COc1ccc(N(C(=O)c2occc2Cl)C(C(=O)NC[C@@H](C)O)c2ccccc2F)c(OC)c1 (some centres undefined)
[1]
  IC50: 200 nM
[2]
  hepatocyte CLint: 59 µL/min/1e6 cells
[3]; liver microsomes
  microsomal CLint: 148 µL/min/mg
[4]
  logD: 2.2

## COc1ccc(N(C(=O)c2ccccc2)C(C(=O)NC[C@H](C)O)c2ccccc2F)c(OC)c1 (some centres undefined)
[1]
  IC50: > 100 nM

## COc1ccc(N(C(=O)c2occc2C)C(C(=O)NC[C@@H](C)O)c2ccccc2F)c(OC)c1 (some centres undefined)
[1]
  IC50: 20 nM
[2]
  hepatocyte CLint: 87 µL/min/1e6 cells
[3]; liver microsomes
  microsomal CLint: 126 µL/min/mg
